Active and inactive are the calls of the source. The rule behind the calls is not given here.
Key:
[1] = molecular target: T1, Retinoic acid receptor RXR-gamma (Homo sapiens, UniProt P48443); test: Antagonist activity at RXRgamma expressed in african green monkey COS1 cells assessed as inhibition of LGD-1069-induced agonist activity; format: functional, cell-based, COS-1
T1 sequence (P48443 whole entry): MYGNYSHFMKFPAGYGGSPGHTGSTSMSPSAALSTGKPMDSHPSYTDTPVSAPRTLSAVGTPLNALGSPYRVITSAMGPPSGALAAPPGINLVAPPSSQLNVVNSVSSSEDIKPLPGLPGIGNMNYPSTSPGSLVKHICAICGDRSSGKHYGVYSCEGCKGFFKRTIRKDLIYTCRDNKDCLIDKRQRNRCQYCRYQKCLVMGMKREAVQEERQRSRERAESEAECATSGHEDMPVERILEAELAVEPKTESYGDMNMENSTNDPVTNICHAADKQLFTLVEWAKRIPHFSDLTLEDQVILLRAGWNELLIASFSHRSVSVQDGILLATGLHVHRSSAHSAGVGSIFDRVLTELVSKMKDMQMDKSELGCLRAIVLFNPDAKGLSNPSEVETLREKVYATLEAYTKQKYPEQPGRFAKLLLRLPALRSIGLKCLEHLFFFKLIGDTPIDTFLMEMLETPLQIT
How it was run: (§1)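 Luciferase reporter gene assay in COS-1 cells measuring inhibition of LGD1069-driven activity. IC50 is taken from full dose–response curves spanning 10^-7 to 10^-5 M.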

[2] = molecular target: T2, Retinoic acid receptor RXR-beta (Homo sapiens, UniProt P28702); test: Antagonist activity at RXRbeta expressed in african green monkey COS1 cells assessed as inhibition of LGD-1069-induced agonist activity; format: functional, cell-based, COS-1; how it was run: as §1
T2 sequence (P28702 whole entry): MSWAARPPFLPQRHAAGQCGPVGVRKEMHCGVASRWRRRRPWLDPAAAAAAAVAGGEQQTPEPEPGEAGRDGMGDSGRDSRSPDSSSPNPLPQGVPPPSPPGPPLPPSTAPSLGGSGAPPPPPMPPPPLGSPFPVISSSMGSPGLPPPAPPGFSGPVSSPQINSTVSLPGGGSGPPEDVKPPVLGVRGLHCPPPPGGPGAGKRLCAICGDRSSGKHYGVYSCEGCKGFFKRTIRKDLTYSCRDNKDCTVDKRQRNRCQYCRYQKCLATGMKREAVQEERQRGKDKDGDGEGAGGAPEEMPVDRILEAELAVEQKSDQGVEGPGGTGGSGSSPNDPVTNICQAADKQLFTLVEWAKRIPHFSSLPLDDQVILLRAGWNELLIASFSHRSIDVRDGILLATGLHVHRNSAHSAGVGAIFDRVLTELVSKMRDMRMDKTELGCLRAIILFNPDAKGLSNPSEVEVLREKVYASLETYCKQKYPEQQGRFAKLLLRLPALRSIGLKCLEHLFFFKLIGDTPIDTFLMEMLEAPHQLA

[3] = molecular target: T3, Retinoic acid receptor RXR-beta (Homo sapiens) (UniProt P28702); test: Agonist activity at RXRbeta expressed in african green monkey COS1 cells by luciferase reporter gene assay relative to LGD1069; format: functional, cell-based; details: COS-1
T3 sequence (whole entry): T2 sequence (P28702 whole entry)
How it was run: (§2)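 Luciferase reporter gene assay in COS-1 cells. Each subtype's activity is expressed relative to 1 μM LGD1069, an RXR pan-agonist, used as the reference.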

[4] = molecular target: T4, Retinoic acid receptor RXR-alpha (Homo sapiens, UniProt P19793); test: Antagonist activity at RXRalpha expressed in african green monkey COS1 cells assessed as inhibition of LGD-1069-induced agonist activity; format: functional, cell-based, COS-1
T4 sequence (P19793 whole entry): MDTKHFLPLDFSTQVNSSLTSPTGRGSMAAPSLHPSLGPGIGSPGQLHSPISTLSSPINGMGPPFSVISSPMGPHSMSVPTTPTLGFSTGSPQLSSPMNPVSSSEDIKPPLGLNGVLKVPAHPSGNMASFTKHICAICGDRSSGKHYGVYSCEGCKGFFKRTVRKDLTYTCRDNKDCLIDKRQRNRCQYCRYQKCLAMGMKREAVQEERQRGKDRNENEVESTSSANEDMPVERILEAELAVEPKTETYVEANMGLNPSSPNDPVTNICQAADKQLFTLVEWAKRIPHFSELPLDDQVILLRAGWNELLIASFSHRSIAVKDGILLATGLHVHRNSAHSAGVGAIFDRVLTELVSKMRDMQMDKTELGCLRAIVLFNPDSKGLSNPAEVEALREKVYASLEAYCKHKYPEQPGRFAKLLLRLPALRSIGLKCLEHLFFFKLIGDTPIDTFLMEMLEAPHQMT

[5] = molecular target: T5, Retinoic acid receptor RXR-alpha (Homo sapiens) (UniProt P19793); test: Agonist activity at RXRalpha expressed in african green monkey COS1 cells by luciferase reporter gene assay relative to LGD1069; format: functional, cell-based; details: COS-1; how it was run: as §2
T5 sequence (whole entry): T4 sequence (P19793 whole entry)

[6] = molecular target: T6, Retinoic acid receptor RXR-gamma (Homo sapiens) (UniProt P48443); test: Agonist activity at RXRgamma expressed in african green monkey COS1 cells by luciferase reporter gene assay relative to LGD1069; format: functional, cell-based; details: COS-1; how it was run: as §2
T6 sequence (whole entry): T1 sequence (P48443 whole entry)

Compound | IC50 [1] [µM] | IC50 [2] [µM] | Activity [3] | IC50 [4] [µM] | Activity [5] | Activity [6]
CN1c2ccc([N+](=O)[O-])cc2N=C(c2ccc(C(=O)O)cc2)c2cc3c(cc21)C(C)(C)CCC3(C)C | 0.38 | 0.044 | – | – | – | –
CC1(C)CCC(C)(C)c2cc(N(c3ccc(C(=O)O)cn3)S(=O)(=O)c3ccc(Cl)cc3)ccc21 | 4.5 | 0.87 | inactive | 4.1 | inactive | inactive
CC1(C)CCC(C)(C)c2cc(N(c3ccc(C(=O)O)cn3)S(=O)(=O)c3ccc(C(F)(F)F)cc3)ccc21 | 2.7 | 0.75 | inactive | 3.2 | inactive | inactive
CC1(C)CCC(C)(C)c2cc(N(c3ccc(C(=O)O)cn3)S(=O)(=O)c3ccc([N+](=O)[O-])cc3)ccc21 | > 10 | > 10 | inactive | > 10 | inactive | inactive
CCCCS(=O)(=O)N(c1ccc2c(c1)C(C)(C)CCC2(C)C)c1ccc(C(=O)O)cn1 | > 10 | > 10 | – | > 10 | – | –
COc1ccc(S(=O)(=O)N(c2ccc3c(c2)C(C)(C)CCC3(C)C)c2ccc(C(=O)O)cn2)cc1 | 6.6 | 3.9 | inactive | 2.7 | inactive | inactive
CC1(C)CCC(C)(C)c2cc(N(c3ccc(C(=O)O)cn3)S(=O)(=O)c3ccccc3)ccc21 | > 10 | > 10 | inactive | > 10 | inactive | inactive
Cc1ccc(S(=O)(=O)N(c2ccc3c(c2)C(C)(C)CCC3(C)C)c2ccc(C(=O)O)cn2)cc1 | 3.8 | 3 | inactive | 5.2 | inactive | inactive

— ChEMBL document CHEMBL1141025, “Replacing alkyl sulfonamide with aromatic sulfonamide in sulfonamide-type RXR agonists favors switch towards antagonist activity” (Bioorg Med Chem Lett, 2009)
